Assay results from ChEMBL document CHEMBL4229342, “Synthesis of novel proxyphylline derivatives with dual Anti-Candida albicans and anticancer activity” (Eur J Med Chem, 2018).
The source made the active and inactive calls. The rule behind the calls is not given here.

Legend:
Candida albicans [1] = experiment: Antibiofilm activity in Candida albicans ATCC 90028 assessed as late apoptotic morphological changes by measuring reddish-orange fluorescence at 20 uM after 18 hrs by acridine orange/ethidium bromide staining-based confocal laser scanning fluorescence microscopic analysis; assay type: functional, organism-based
Candida albicans [2] = experiment: Growth inhibition of Candida albicans ATCC 90028 at 16 ug/ml incubated for 18 hrs at 35 degC by broth microdilution method relative to control; assay type: functional; conditions: ATCC 90028, 18 h, read-out: GI
Candida albicans [3] = experiment: Growth inhibition of Candida albicans ATCC 90028 at 0.5 ug/ml incubated for 18 hrs at 35 degC by broth microdilution method relative to control; assay type: functional; conditions: ATCC 90028, 18 h, read-out: GI
Candida albicans [4] = experiment: Induction of apoptosis in Candida albicans ATCC 90028 protoplast assessed as early apoptotic cells at 20 uM after 48 hrs Annexin V-FITC/propidium iodide staining based flow cytometric analysis (reference value: 3.00 +/- 1.65%); assay type: functional
Candida albicans [5] = experiment: Fungicidal activity against Candida albicans ATCC 90028 assessed as reduction in cell viability in RPMI medium in presence of sorbitol; assay type: functional
Candida albicans [6] = experiment: Growth inhibition of Candida albicans ATCC 90028 at 0.0313 ug/ml incubated for 4 hrs at 35 degC by broth microdilution method relative to control; assay type: functional; conditions: ATCC 90028, 4 h, read-out: GI
Candida albicans [7] = experiment: Fungicidal activity against Candida albicans ATCC 90028 assessed as log reduction in cell viability at 10 uM in RPMI medium in absence of sorbitol; assay type: functional
Candida albicans [8] = experiment: Growth inhibition of Candida albicans ATCC 90028 at 0.0625 ug/ml incubated for 4 hrs at 35 degC by broth microdilution method relative to control; assay type: functional; conditions: ATCC 90028, 4 h, read-out: GI
Candida albicans [9] = experiment: Antifungal activity against Candida albicans ATCC 90028 assessed as reduction in cell viability at 1022.5 to 0.06 uM after 48 hrs in presence of ergosterol by XTT assay; assay type: functional; conditions: ATCC 90028, 48 h
Galleria mellonella [10] = experiment: Toxicity in Candida albicans ATCC 90028 infected Galleria mellonella larvae infected with 20 uM compound pre-treated cell suspensions assessed as improvement in larvae health index scores incubated in dark for 144 hrs at 30 degC and measured every 24 hrs; assay type: organism-based; conditions: in vivo
Candida albicans [11] = experiment: Inhibition of biofilm formation of Candida albicans ATCC 90028 up to 20 uM […] by XTT assay; assay type: functional, organism-based
Candida albicans [12] = experiment: Antibiofilm activity in Candida albicans ATCC 90028 assessed as cell membrane lysis at 20 uM after 18 hrs by acridine orange/ethidium bromide staining-based confocal laser scanning fluorescence microscopic analysis; assay type: functional, organism-based
Procedure, shortened: (§1)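 Unfixed biofilm cells were dual-stained in situ with acridine orange and ethidium bromide, each at 100 µg/mL. Confocal fluorescence and DIC imaging scored green AO nuclei, crescent-shaped chromatin, reddish-orange late apoptotic/necrotic cells and EB uptake, against untreated control biofilm. […]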

Candida albicans [13] = experiment: Antibiofilm activity in Candida albicans ATCC 90028 assessed as beta-glucan uniform distribution at 20 uM after 18 hrs by Congo red staining-based confocal laser scanning microscopic analysis; assay type: functional, organism-based
Procedure, shortened: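 Mature C. albicans biofilm cells were stained with 2% Congo Red to detect β-glucan exposure. They were imaged by confocal laser scanning microscopy as fluorescence and fluorescence/DIC overlays. Treated biofilms were compared with untreated control biofilm.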

Candida albicans [14] = experiment: Induction of apoptosis in Candida albicans ATCC 90028 planktonic forms assessed as accumulation at subG1 phase at 4 to 16 ug/ml by ethidium bromide staining based gel electrophoresis and confocal laser scanning microscopy; assay type: functional, organism-based
MCF7 = experiment: Antiproliferative activity against human MCF7 cells assessed as cell viability at 50 uM after 72 hrs by MTT assay; assay type: functional; conditions: MCF7, 72 h, read-out: Activity
Procedure, shortened: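 MTT viability assay in CCRF-CEM and MCF-7 cells after 72 h exposure at 25, 50, 100 and 200 µM. Results are relative to control cells without inhibitor in 0.5% DMSO. Done in triplicate; values are means ± SD of three independent experiments.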

Candida albicans [15] = experiment: Induction of exochitinase release in Candida albicans ATCC 90028 assessed as p-nitrophenyl release from chitobioside substrate C at 20 uM by chitinolytic activity assay; assay type: functional, organism-based
Candida albicans [16] = experiment: Antifungal activity against Candida albicans ATCC 90028 infected in Galleria mellonella larvae infected with 20 uM compound pre-treated cell suspensions assessed as larvae survival incubated in dark for 144 hrs at 30 degC and measured every 24 hrs (reference value: 80%); assay type: functional
Galleria mellonella [17] = experiment: Toxicity in Candida albicans ATCC 90028 infected Galleria mellonella larvae infected with 31 uM compound pre-treated cell suspensions assessed as improvement in larvae health index scores incubated in dark for 144 hrs at 30 degC and measured every 24 hrs; assay type: organism-based; conditions: in vivo
Candida albicans [18] = experiment: Effect on dilpoid nuclei level in Candida albicans ATCC 90028 planktonic forms at 0.03 ug/ml by ethidium bromide staining based gel electrophoresis and confocal laser scanning microscopy; assay type: functional, organism-based
Candida albicans [19] = experiment: Induction of apoptosis in Candida albicans ATCC 90028 planktonic forms assessed as accumulation at subG1 phase at 1 to 128 ug/ml by ethidium bromide staining based gel electrophoresis and confocal laser scanning microscopy; assay type: functional, organism-based
Candida albicans [20] = experiment: Induction of apoptosis in Candida albicans ATCC 90028 protoplast assessed as early apoptotic cells at 248 uM after 48 hrs Annexin V-FITC/propidium iodide staining based flow cytometric analysis (reference value: 3.00 +/- 1.65%); assay type: functional
Candida albicans [21] = experiment: Induction of chitinase release in Candida albicans ATCC 90028 assessed as p-nitrophenyl release from N-acetyl-beta-D-glucosaminide at 248 uM by chitinolytic activity assay; assay type: functional, organism-based
Candida albicans [22] = experiment: Antifungal activity against Candida albicans ATCC 90028 assessed as reduction in cell viability at 38 uM after 48 hrs in presence of ergosterol by XTT assay; assay type: functional
Candida albicans [23] = experiment: Antifungal activity against Candida albicans ATCC 90028 infected in Galleria mellonella larvae infected with 31 uM compound pre-treated cell suspensions assessed as reduction in fungal cell nodules in dark for 144 hrs at 30 degC and measured every 24 hrs by hematoxylin and eosin staining-based light microscopic analysis; assay type: functional, organism-based
Candida albicans [24] = experiment: Antifungal activity against Candida albicans ATCC 90028 infected in Galleria mellonella larvae infected with 31 uM compound pre-treated cell suspensions assessed as melanization incubated in dark for 144 hrs at 30 degC and measured every 24 hrs (reference value: 65%); assay type: functional
Candida albicans [25] = experiment: Induction of apoptosis in Candida albicans ATCC 90028 protoplast assessed as late apoptotic cells at 248 uM after 48 hrs Annexin V-FITC/propidium iodide staining based flow cytometric analysis (reference value: 0.3 +/- 0.30%); assay type: functional
Candida albicans [26] = experiment: Antibiofilm activity in Candida albicans ATCC 90028 assessed as cell membrane lysis at 248 uM after 18 hrs by acridine orange/ethidium bromide staining-based confocal laser scanning fluorescence microscopic analysis; assay type: functional, organism-based; procedure, shortened: as §1
Candida albicans [27] = experiment: Inhibition of biofilm formation of Candida albicans ATCC 90028 at 248 uM […] by XTT assay; assay type: functional
Candida albicans [28] = experiment: Antibiofilm activity in Candida albicans ATCC 90028 assessed as late apoptotic morphological changes by measuring reddish-orange fluorescence at 248 uM after 18 hrs by acridine orange/ethidium bromide staining-based confocal laser scanning fluorescence microscopic analysis; assay type: functional, organism-based; procedure, shortened: as §1
Candida albicans [29] = experiment: Induction of apoptosis in Candida albicans ATCC 90028 protoplast assessed as necrotic cells at 248 uM after 48 hrs Annexin V-FITC/propidium iodide staining based flow cytometric analysis (reference value: 0.33 +/- 0.20%); assay type: functional

CC(Cn1cnc2c1c(=O)n(C)c(=O)n2C)OCc1cn(CCCn2nc3c(Br)c(Br)c(Br)c(Br)c3n2)nn1 (stereo unspecified) was tested. Which Activity (Candida albicans [1]) did it give?
Its Activity is “Active”.

And the inhibition of growth at 16 µg/mL (Candida albicans [2])?
Its inhibition of growth at 16 µg/mL is 100%.

What about the inhibition of growth at 0.5 µg/mL (Candida albicans [3]) of the same compound?
Its inhibition of growth at 0.5 µg/mL is 99.2%.

What about the Activity (Candida albicans [4]) of the same compound?
The Activity was 2.87%.

And the MFC (Candida albicans [5])?
Its MFC is 10 µM.

What about the inhibition of growth at 0.0313 µg/mL (Candida albicans [6]) of the same compound?
The inhibition of growth at 0.0313 µg/mL was 99.1%.

And the “log(activity)” value (Candida albicans [7])?
The value was 6.81.

And the inhibition of growth at 0.0625 µg/mL (Candida albicans [8])?
The inhibition of growth at 0.0625 µg/mL was 99%.

And the MIC (Candida albicans [9])?
The MIC was 8 µM.

And the Activity (Galleria mellonella [10])?
Its Activity is “Toxic”.

And the inhibition (Candida albicans [11])?
Its inhibition is “inactive”.

What about the Activity (Candida albicans [12]) of the same compound?
The Activity was “Active”.

And the Activity (Candida albicans [13])?
Its Activity is “Active”.

What about the Activity (Candida albicans [14]) of the same compound?
The Activity was “inactive”.

What about the viability at 50 µM (MCF7) of the same compound?
The viability at 50 µM was 59.8%.

What about the Activity (Candida albicans [15]) of the same compound?
Its Activity is “inactive”.

What about the survival at 20 µM (Candida albicans [16]) of the same compound?
Its survival at 20 µM is 100%.

CC(CN1c2ccccc2Sc2ccccc21)OC(=O)OC(C)Cn1cnc2c1c(=O)n(C)c(=O)n2C (stereo unspecified) was tested. Which Activity (Galleria mellonella [17]) did it give?
The Activity was “Toxic”.

And the Activity (Candida albicans [18])?
Its Activity is “inactive”.

What about the Activity (Candida albicans [19]) of the same compound?
The Activity was “inactive”.

What about the Activity (Candida albicans [20]) of the same compound?
Its Activity is 1.2%.

And the inhibition of growth at 16 µg/mL (Candida albicans [2])?
The inhibition of growth at 16 µg/mL was 100%.

And the Activity (Candida albicans [21])?
The Activity was “inactive”.

And the inhibition of growth at 0.5 µg/mL (Candida albicans [3])?
The inhibition of growth at 0.5 µg/mL was 99.9%.

What about the Activity (Candida albicans [22]) of the same compound?
Its Activity is 92%.

And the Activity (Candida albicans [23])?
Its Activity is “Active”.

And the Activity (Candida albicans [24])?
The Activity was 5 - 15%.

And the inhibition of growth at 0.0313 µg/mL (Candida albicans [6])?
The inhibition of growth at 0.0313 µg/mL was 99.2%.

And the Activity (Candida albicans [25])?
The Activity was 0.1%.

What about the inhibition of growth at 0.0625 µg/mL (Candida albicans [8]) of the same compound?
The inhibition of growth at 0.0625 µg/mL was 99.1%.

And the Activity (Candida albicans [26])?
The Activity was “Active”.

What about the MIC (Candida albicans [9]) of the same compound?
Its MIC is 38 µM.

And the inhibition at 248 µM (Candida albicans [27])?
Its inhibition at 248 µM is 61%.

What about the Activity (Candida albicans [28]) of the same compound?
Its Activity is “Active”.

What about the Activity (Candida albicans [29]) of the same compound?
Its Activity is 95.9%.

What about the viability at 50 µM (MCF7) of the same compound?
The viability at 50 µM was 38.3%.
